This assay has as its target CatSper (Homo sapiens, UniProt Q7RTX7+Q86XQ3+Q8NEC5+Q96P56). Put plainly: Human sperm calcium influx assay, activation. It is filed as cell-based. The following applies: for Emax, %, Steroid Alone: percent of response to saturating PROG (3 µM); for fold less potent than PROG (calcium influx): relative to PROG; for Emax: read-out: Emax, %, Steroid Alone; for fold lower activity than the corresponding pregnanolones (10–11): hydroxylation of the 21 position. In outline:
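Semen from healthy donors was liquefied at 37 °C, washed twice in low pH/low K+ buffer (pH 6.7, 0.2 mM CaCl2), then loaded with 10 µM Fluo-4-AM plus 1 mM probenecid, 30 min, room temperature, dark. On FLIPR, buffer was added first, then openers 2 min later. Fluorescence was read for 7 min at 2-s intervals. EC50 came from 8-point, 3-fold dilutions in duplicate, peak height, four-parameter fit. Emax is relative to 3 µM progesterone. Activators were retested with 30 µM mibefradil.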

The mark [1] stands for this setting: pEC50, calcium influx, Steroid Alone, human sperm, mean ±SD.

Like-named read-outs stand apart in the source and are kept apart here.

A word on the EC50: it is the concentration at which the effect is half-maximal. As usually defined, the Emax is the maximal effect, on the per cent scale that the assay sets.

`CC(=O)[C@H]1CC[C@H]2[C@@H]3CCC4=CC(=O)C(C)(C)C[C@]4(C)[C@H]3CC[C@]12C` [compound 18, 2,2-dimethylprogesterone]: the “Emax, %, Steroid Alone” value is listed as 99% and the “fold less potent than PROG (calcium influx)” value is recorded as 135 fold. In addition, the “pEC50, calcium influx, Steroid Alone” value (human sperm, mean ±SD) was determined as 6.31 ± 0.16.
For `CCCCC[C@H](O)/C=C/[C@H]1[C@H](O)CC(=O)[C@@H]1CCCCCCC(=O)O` [compound 2, prostaglandin E1], the Emax was determined as 101%. For the same molecule, the EC50 under setting [1] is 0.00398 µM.
In the same order, the values of `CC(=O)O[C@]1(C(C)=O)CC[C@H]2[C@@H]3CCC4=CC(=O)CCC4=C3[C@@H](c3ccc(N(C)C)cc3)C[C@@]21C` [compound 34, ulipristal acetate] are 27% and greater than 10 µM.
On to `CC(=O)O[C@]1(C(C)=O)CC[C@H]2[C@@H]3CCC4=CC(=O)CC[C@]4(C)[C@H]3CC[C@@]21C` [compound 29, 17α-acetoxyprogesterone], for which the “Emax, %, Steroid Alone” value is recorded as 31%.
On to `CC(=O)[C@@]1(O)CC[C@H]2[C@@H]3CCC4=CC(=O)CCC4=C3[C@@H](c3ccc(N(C)C)cc3)C[C@@]21C` [compound 32, ulipristal], for which the maximal response (Emax) is 106%. In addition, the EC50 under setting [1] was 3.55 µM.
`C[C@]12CC[C@@H](O)C[C@H]1CC[C@@H]1[C@@H]2CC[C@]2(C)[C@@H](C(=O)CO)CC[C@@H]12` [compound 26, 3α,5β-THDOC]: the “fold lower activity than the corresponding pregnanolones (10–11)” value is “threefold”; the “Emax, %, Steroid Alone” value is 100%; the “fold less potent than PROG (calcium influx)” value is given as no less than 240 fold. Also, the “pEC50, calcium influx, Steroid Alone” value (human sperm, mean ±SD) is 5.80 ± 0.26.
Regarding `CC(=O)[C@H]1CC[C@H]2[C@@H]3CC[C@H]4CC(=O)CC[C@]4(C)[C@H]3CC[C@]12C` [compound 15, 5β-dihydroprogesterone], the “Emax, %, Steroid Alone” value stood at 95% and the “fold less potent than PROG (calcium influx)” value is roughly 30 fold. In addition, where the note is “human sperm, mean ±SD”, the “pEC50, calcium influx, Steroid Alone” value was found to be 6.87 ± 0.17.
For the molecule `C[C@]12CC[C@@H](O)C[C@@H]1CC[C@@H]1[C@@H]2CC[C@]2(C)[C@@H](C(=O)CO)CC[C@@H]12` [compound 27, 3α,5α-THDOC], the “fold lower activity than the corresponding pregnanolones (10–11)” value is “threefold”; the “Emax, %, Steroid Alone” value worked out at 96%; the “fold less potent than PROG (calcium influx)” value is listed as no less than 240 fold. The “pEC50, calcium influx, Steroid Alone” value (human sperm, mean ±SD) is on record as 6.05 ± 0.21.
For `CC(=O)[C@H]1CC[C@H]2[C@@H]3CC[C@@H]4C[C@H](O)CC[C@]4(C)[C@H]3CC[C@]12C` [compound 11, 3α,5β-pregnanolone], the “Emax, %, Steroid Alone” value came to 102%. Moreover, under “human sperm, mean ±SD”, the “pEC50, calcium influx, Steroid Alone” value worked out at 6.26 ± 0.25.
As to `CC(=O)[C@H]1CC[C@H]2[C@@H]3C[C@H](C)C4=CC(=O)CC[C@]4(C)[C@H]3CC[C@]12C` [compound 20, 6α-methylprogesterone], the “Emax, %, Steroid Alone” value is listed as 96% and the “fold less potent than PROG (calcium influx)” value came to 190 fold. The “pEC50, calcium influx, Steroid Alone” value (human sperm, mean ±SD) is 6.16 ± 0.14.
Consider `C[C@H]1C[C@]2(C)[C@@H](O)CC[C@H]2[C@@H]2CCC3=CC(=O)CC[C@@H]3[C@H]21` [compound 38, 11β-methyl-19-nortestosterone], for which the “Emax, %, Steroid Alone” value was 85%. The “pEC50, calcium influx, Steroid Alone” value (human sperm, mean ±SD) came to 6.37 ± 0.32.
In the same order, the values of `C=C1C[C@H]2[C@@H]3CCC4=CC(=O)CC[C@@H]4[C@H]3CC[C@]2(C)[C@@]1(OC(C)=O)C(C)=O` [compound 35, segesterone acetate] are 57% and less than 5.
Take `CC(=O)[C@H]1CC[C@H]2[C@@H]3CCC4=CC(=O)CC[C@]4(C)[C@H]3[C@@H](O)C[C@]12C` [compound 23, 11β-hydroxyprogesterone]: the Emax was 90% and the “fold less potent than PROG (calcium influx)” value amounted to 5 fold. Further, under setting [1], the EC50 was 0.0186 µM.
Consider `CC(=O)[C@@]1(O)CC[C@H]2[C@@H]3C[C@H](C)C4=CC(=O)CC[C@]4(C)[C@H]3CC[C@@]21C` [compound 30, 17α-hydroxy-6α-methylprogesterone], for which the “Emax, %, Steroid Alone” value is recorded as 96%. For the same molecule, where the note is “addition of a 6α-methyl group”, the “fold reduction of activity relative to 17α-hydroxyprogesterone” value is 47 fold. In addition, the “pEC50, calcium influx, Steroid Alone” value (human sperm, mean ±SD) was 6.33 ± 0.10.
Turning to `CC(=O)[C@H]1CC[C@H]2[C@@H]3C[C@@H](C)[C@@]4(O)CC(=O)CC[C@]4(C)[C@H]3CC[C@]12C` [compound 22, 5α-hydroxy-6β-methylpregnan-3,20-dione], the Emax was found to be 95%. The concentration for a half-maximal effect (EC50) under setting [1] is 5.01 µM.
`CC(=O)[C@H]1CC[C@H]2[C@@H]3CCC4=CC(=O)CC[C@]4(C)[C@H]3[C@H](O)C[C@]12C` [compound 24, 11α-hydroxyprogesterone]: the “Emax, %, Steroid Alone” value is reported as 100% and the “fold less potent than PROG (calcium influx)” value was 35 fold. Also, where the note is “human sperm, mean ±SD”, the “pEC50, calcium influx, Steroid Alone” value was 6.90 ± 0.08.
For `CC(=O)[C@H]1CC[C@H]2[C@@H]3CC[C@H]4C[C@@H](O)CC[C@]4(C)[C@H]3CC[C@]12C` [compound 12, 3β,5α-pregnanolone], the “Emax, %, Steroid Alone” value amounted to 99%. The “pEC50, calcium influx, Steroid Alone” value (human sperm, mean ±SD) is on record as 7.16 ± 0.11.
Turning to `CC(=O)[C@H]1CC[C@H]2[C@@H]3CC[C@H]4CC(=O)CC[C@]4(C)[C@H]3CC[C@]12C` [compound 14, 5α-dihydroprogesterone], the “Emax, %, Steroid Alone” value is given as 87% and the “fold less potent than PROG (calcium influx)” value was roughly 30 fold. For the same molecule, the “pEC50, calcium influx, Steroid Alone” value (human sperm, mean ±SD) amounted to 6.99 ± 0.05.
Consider `CC(=O)C1(O)CCC2C3CCC4=CC(=O)CCC4(C)C3CCC21C` (stereo not drawn) [compound 25, 17α-hydroxyprogesterone], for which the maximal effect (Emax) was 115% and the “fold less potent than PROG (calcium influx)” value is recorded as “threefold”. Besides, under setting [1], the EC50 is 0.0105 µM.
Take `CC(=O)[C@H]1CC[C@H]2[C@@H]3C[C@@H]4O[C@@]45CC(=O)CC[C@]5(C)[C@H]3CC[C@]12C` [compound 16, 5α,6α-epoxypregnan-3,20-dione]: the maximal effect (Emax) amounted to 83%. The concentration for a half-maximal effect (EC50) under setting [1] is 0.832 µM.
Take `CC(=O)[C@H]1CC[C@H]2[C@@H]3CC[C@@H]4C[C@@H](O)CC[C@]4(C)[C@H]3CC[C@]12C` [compound 13, 3β,5β-pregnanolone]: the “Emax, %, Steroid Alone” value was determined as 92%. Besides, the “pEC50, calcium influx, Steroid Alone” value (human sperm, mean ±SD) stood at 6.89 ± 0.20.
Turning to `CC(=O)[C@H]1CC[C@H]2[C@@H]3C[C@H]4O[C@]45CC(=O)CC[C@]5(C)[C@H]3CC[C@]12C` [compound 17, 5β,6β-epoxypregnan-3,20-dione], the Emax turned out to be 84%. The half-maximal effective concentration (EC50) under setting [1] is 0.417 µM.
`C[C@H]1C[C@]2(C)[C@@H](O)CC[C@H]2[C@H]2[C@H]1[C@H]1CCC(=O)C=C1C[C@@H]2C` [compound 41, 7β,11β-dimethylandrolone]: the “Emax, %, Steroid Alone” value was found to be 42%. Moreover, the “pEC50, calcium influx, Steroid Alone” value (human sperm, mean ±SD) worked out at 5.41 ± 0.24.
In the same order, the values of `C[C@@H]1CC2=CC(=O)CC[C@@H]2[C@@H]2[C@@H]1[C@@H]1CC[C@H](O)[C@@]1(C)C[C@@H]2C` [compound 40, 7α,11β-dimethylandrolone] are 80% and 6.06 ± 0.49.
In the same order, the values of `CC(=O)[C@H]1CC[C@H]2[C@@H]3CC[C@H]4C[C@H](O)CC[C@]4(C)[C@H]3CC[C@]12C` [compound 10, 3α,5α-pregnanolone] are 85% and 6.56 ± 0.21.
Regarding `CC(=O)[C@H]1CC[C@H]2[C@@H]3C[C@@H](C)C4=CC(=O)CC[C@]4(C)[C@H]3CC[C@]12C` [compound 19, 6β-methylprogesterone], the “Emax, %, Steroid Alone” value stood at 90%. For the same molecule, the “pEC50, calcium influx, Steroid Alone” value (human sperm, mean ±SD) was 6.58 ± 0.12.
Consider `CC(=O)[C@H]1CC[C@H]2[C@@H]3C[C@@H](O)C4=CC(=O)CC[C@]4(C)[C@H]3CC[C@]12C` [compound 21, 6β-hydroxyprogesterone], for which the “Emax, %, Steroid Alone” value is given as 116%. The “pEC50, calcium influx, Steroid Alone” value (human sperm, mean ±SD) turned out to be 6.91 ± 0.10.
In the same order, the values of `C[C@@H]1CC2=CC(=O)CC[C@@H]2[C@H]2CC[C@]3(C)[C@@H](O)CC[C@H]3[C@@H]21` [compound 39, 7α-methyl-19-nortestosterone] are 86% and 6.25 ± 0.37.
`CC(=O)[C@H]1[C@H](O)C[C@H]2[C@@H]3CCC4=CC(=O)CC[C@]4(C)[C@H]3CC[C@@]21C` [compound 28, 16α-hydroxyprogesterone]: the “Emax, %, Steroid Alone” value is 106% and the “fold less potent than PROG (calcium influx)” value worked out at 46 fold. The “pEC50, calcium influx, Steroid Alone” value (human sperm, mean ±SD) is 6.77 ± 0.18.
Turning to `C[C@]12CC[C@@H]3c4ccc(O)cc4CC[C@H]3[C@@H]1CC[C@@H]2O` [compound 37, 17β-estradiol], the Emax was 94%. The 50% effective concentration (EC50) under setting [1] was 0.295 µM.
In the same order, the values of `CC#C[C@]1(O)CC[C@H]2[C@@H]3CCC4=CC(=O)CCC4=C3[C@@H](c3ccc(N(C)C)cc3)C[C@@]21C` [compound 33, mifepristone (RU-486)] are 109% and 4.68 µM.
For `C[C@]12CC[C@H]3[C@@H](CCC4=CC(=O)CC[C@@]43C)[C@@H]1CC[C@@H]2O` [compound 36, testosterone], the EC50 was 0.219 µM and the maximal effect (Emax) came to 114%.
Consider `C[C@]12CCC(=O)C=C1[C@@H]1C[C@@H]1[C@H]1[C@@H]3[C@@H]4C[C@@H]4[C@@]4(CCC(=O)O4)[C@@]3(C)CC[C@@H]12` [compound 31, drospirenone], for which the Emax was determined as 115%. Moreover, under setting [1], the concentration giving a half-maximal response (EC50) was 0.525 µM.
